One data set deals with Blood. Description: Inhibition of LPS-induced TNFalpha production in human whole blood. The class given is functional, tissue-based.
Data set [1] can be described thus: Apparent permeability across human Caco-2 cells. The data set is classed as ADME, cell-based.
A further data set has as its target T1, Interstitial collagenase (Homo sapiens, UniProt P03956).
T1 sequence (P03956 whole entry): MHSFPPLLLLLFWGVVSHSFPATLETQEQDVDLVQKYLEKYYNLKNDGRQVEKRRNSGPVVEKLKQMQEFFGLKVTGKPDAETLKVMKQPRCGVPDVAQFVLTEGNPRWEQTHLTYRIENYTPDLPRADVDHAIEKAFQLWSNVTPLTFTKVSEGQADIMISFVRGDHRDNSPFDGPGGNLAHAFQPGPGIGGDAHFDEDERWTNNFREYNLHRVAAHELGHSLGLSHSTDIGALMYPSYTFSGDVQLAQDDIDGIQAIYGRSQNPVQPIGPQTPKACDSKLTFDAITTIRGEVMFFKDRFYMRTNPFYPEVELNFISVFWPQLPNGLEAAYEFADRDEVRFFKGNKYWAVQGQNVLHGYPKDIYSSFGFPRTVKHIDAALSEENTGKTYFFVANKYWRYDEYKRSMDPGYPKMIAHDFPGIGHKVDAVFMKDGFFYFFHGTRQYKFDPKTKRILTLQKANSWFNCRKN
Nature of the data set: Inhibition of MMP1.

In data set [2] the target is 72 kDa type IV collagenase (Homo sapiens, UniProt P08253). Description: Inhibition of MMP2.
The target in data set [3] is Matrix metalloproteinase-9 (Homo sapiens, UniProt P14780). Nature of the data set: Inhibition of MMP9.
Data set [4] can be described thus: Half life in Sprague-Dawley rat at 5 mg/kg, iv. The class given is ADME, organism-based. More on the design: dose 5 mg/kg, route intravenous. As to conditions: in vivo. In short, it runs like this:
(§1)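 Sprague–Dawley rats dosed 5 mg/kg iv and 5 mg/kg orally as n-in-1 cassette. Plasma levels measured by LC/MS/MS.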

Data set [5] is described as follows: Half life in Sprague-Dawley rat at 5 mg/kg, po. As to conditions: in vivo. Also noted: dose 5 mg/kg, route oral. The data set is classed as ADME, organism-based. The method, boiled down:
as §1

Data set [6] in a line: Clearance in Sprague-Dawley rat at 5 mg/kg, iv. The class given is ADME, organism-based. More on the design: dose 5 mg/kg, route intravenous. The settings on record: in vivo. The method, boiled down: as §1
Data set [7] can be described thus: Volume of distribution at steady state in Sprague-Dawley rat at 5 mg/kg, iv. The data set is classed as ADME, organism-based. Also noted: dose 5 mg/kg, route intravenous. The settings on record: in vivo, read-out: Vdss. The method, boiled down:
as §1

Data set [8] is described as follows: AUC in Sprague-Dawley rat at 5 mg/kg, iv. As to conditions: plasma. Also noted: dose 5 mg/kg, route intravenous. The data set is classed as ADME, organism-based. The method, boiled down:
as §1

A short description of data set [9]: Tmax in Sprague-Dawley rat at 5 mg/kg, po. More on the design: dose 5 mg/kg, route oral. The data set is classed as ADME, organism-based. As to conditions: in vivo. In short, it runs like this: as §1
Data set [10] is described as follows: AUC in Sprague-Dawley rat at 5 mg/kg, po. The data set is classed as ADME, organism-based. More on the design: dose 5 mg/kg, route oral. As to conditions: plasma. The method, boiled down:
as §1

The nature of data set [11]: Bioavailability in Sprague-Dawley rat at 5 mg/kg, po. The data set is classed as ADME, organism-based. As to conditions: in vivo. The method, boiled down: as §1
Data set [12] can be described thus: Oral bioavailability in Beagle dog. The data set is classed as ADME, organism-based, Canis lupus familiaris. The settings on record: in vivo.
Another data set is filed under the species Mus musculus. Description: Inhibition of LPS-induced TNFalpha production in mouse endotoxemia model after 1 hr. The class given is functional. The method, boiled down:
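Mice given lipopolysaccharide together with graded oral gavage doses of inhibitor at t = 0 h. Animals euthanized 1 h post-dose and whole blood taken by cardiac puncture. TNF-α measured in plasma. ED50 calculated from the dose–response.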

The target of data set [13] is Disintegrin and metalloproteinase domain-containing protein 17 (Sus scrofa, UniProt O77636).

pIC50, pKi: −log10 of the molar value.

The term pIC50 denotes the negative decadic logarithm of the IC50, by convention in mol/L. A low value points to a large IC50. Usually Papp stands for a coefficient for how fast a substance crosses the barrier. By pKi is commonly meant the Ki on a negative log10 scale, so that one unit is a factor of ten. A high value points to a low Ki. Broadly, the half-life is the time in which the quantity being followed falls by half. A higher half-life goes with slow decline. By clearance is commonly meant the volume of plasma or blood freed of the substance per unit of time. The AUC is concentration integrated over time. The Tmax is the time from dosing to the highest level. Broadly, the bioavailability is dose-corrected exposure relative to a reference, in per cent. A higher bioavailability goes with much systemic uptake. As usually defined, the ED50 is the midpoint of the dose-response relation.

Matrix metalloproteinase-9, sequence (P14780 whole entry): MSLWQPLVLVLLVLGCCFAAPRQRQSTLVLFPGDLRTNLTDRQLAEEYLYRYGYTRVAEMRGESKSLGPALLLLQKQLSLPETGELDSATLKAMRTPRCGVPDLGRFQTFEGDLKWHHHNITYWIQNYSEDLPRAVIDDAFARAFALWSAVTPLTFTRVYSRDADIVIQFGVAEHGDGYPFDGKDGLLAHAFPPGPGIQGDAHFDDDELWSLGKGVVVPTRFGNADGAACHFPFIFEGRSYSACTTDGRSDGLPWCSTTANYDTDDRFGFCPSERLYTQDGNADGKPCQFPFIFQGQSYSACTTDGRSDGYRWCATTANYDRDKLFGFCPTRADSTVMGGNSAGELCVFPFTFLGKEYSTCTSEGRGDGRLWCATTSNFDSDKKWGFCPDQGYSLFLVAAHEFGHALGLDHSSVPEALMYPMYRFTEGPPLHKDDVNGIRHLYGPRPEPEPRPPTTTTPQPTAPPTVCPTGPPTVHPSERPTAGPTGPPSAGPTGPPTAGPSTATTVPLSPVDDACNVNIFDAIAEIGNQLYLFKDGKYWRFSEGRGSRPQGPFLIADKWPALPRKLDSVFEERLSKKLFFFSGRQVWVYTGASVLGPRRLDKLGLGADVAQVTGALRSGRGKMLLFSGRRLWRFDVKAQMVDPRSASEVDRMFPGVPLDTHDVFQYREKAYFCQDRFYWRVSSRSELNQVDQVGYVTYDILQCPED
Disintegrin and metalloproteinase domain-containing protein 17, sequence (O77636 whole entry, the tested form may be a part): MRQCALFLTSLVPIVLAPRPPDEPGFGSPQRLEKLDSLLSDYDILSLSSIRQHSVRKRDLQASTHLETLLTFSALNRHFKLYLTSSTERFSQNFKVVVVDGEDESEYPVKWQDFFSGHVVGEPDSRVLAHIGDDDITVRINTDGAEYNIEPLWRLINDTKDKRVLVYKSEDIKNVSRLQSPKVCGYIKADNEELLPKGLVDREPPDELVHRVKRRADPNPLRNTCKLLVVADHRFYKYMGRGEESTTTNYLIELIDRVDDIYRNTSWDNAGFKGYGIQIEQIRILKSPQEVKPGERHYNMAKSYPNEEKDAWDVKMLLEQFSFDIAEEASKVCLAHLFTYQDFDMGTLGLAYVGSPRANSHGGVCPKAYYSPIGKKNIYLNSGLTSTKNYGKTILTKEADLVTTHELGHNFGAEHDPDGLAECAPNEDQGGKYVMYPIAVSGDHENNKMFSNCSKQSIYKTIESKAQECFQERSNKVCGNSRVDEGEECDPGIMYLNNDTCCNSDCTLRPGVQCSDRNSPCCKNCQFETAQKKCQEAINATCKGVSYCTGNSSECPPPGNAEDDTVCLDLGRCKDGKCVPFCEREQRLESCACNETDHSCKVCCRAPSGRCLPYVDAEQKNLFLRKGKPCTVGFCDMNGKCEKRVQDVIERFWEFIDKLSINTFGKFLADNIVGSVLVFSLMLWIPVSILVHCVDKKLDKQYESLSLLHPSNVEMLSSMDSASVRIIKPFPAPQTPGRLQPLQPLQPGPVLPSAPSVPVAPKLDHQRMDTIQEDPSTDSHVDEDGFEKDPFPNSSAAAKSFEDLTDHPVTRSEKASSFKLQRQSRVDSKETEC
72 kDa type IV collagenase, sequence (P08253 whole entry): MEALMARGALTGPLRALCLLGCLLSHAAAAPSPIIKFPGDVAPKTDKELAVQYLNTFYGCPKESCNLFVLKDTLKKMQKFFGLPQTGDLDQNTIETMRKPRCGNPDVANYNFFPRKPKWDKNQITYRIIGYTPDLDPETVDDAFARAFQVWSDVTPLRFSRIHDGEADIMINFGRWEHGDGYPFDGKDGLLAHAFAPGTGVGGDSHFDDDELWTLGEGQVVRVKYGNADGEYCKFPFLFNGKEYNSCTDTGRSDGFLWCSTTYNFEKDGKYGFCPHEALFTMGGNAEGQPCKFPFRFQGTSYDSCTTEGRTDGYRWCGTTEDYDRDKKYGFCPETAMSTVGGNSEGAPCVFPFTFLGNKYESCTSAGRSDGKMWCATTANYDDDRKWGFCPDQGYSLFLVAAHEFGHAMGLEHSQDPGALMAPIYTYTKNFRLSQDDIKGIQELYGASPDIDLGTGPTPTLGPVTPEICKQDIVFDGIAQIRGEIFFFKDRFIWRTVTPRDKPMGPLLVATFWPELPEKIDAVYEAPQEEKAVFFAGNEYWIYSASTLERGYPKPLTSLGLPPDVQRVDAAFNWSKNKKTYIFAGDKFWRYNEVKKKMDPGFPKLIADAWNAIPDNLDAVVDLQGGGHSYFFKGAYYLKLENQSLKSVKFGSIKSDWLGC

Regarding `Cc1cc(COc2ccc(C(=O)N[C@@H]3C[C@@]4(CCCO4)C[C@@H]3C(=O)NO)cc2)c2ccccc2n1`, the pIC50 in the data set with Blood is 6.97; in [13], 9.00. Further, the Papp in [1] amounted to 5.7 ×10⁻⁶ cm/s. For the same compound, the negative logarithm of the Ki (pKi) is less than 5.31 at Interstitial collagenase, 5.87 in data set [2] and 5.84 in data set [3]. In addition, the half-life in [4] was 4.2 h; in data set [5] it was 1.3 h. The compound further had a clearance in data set [6] of 11.7 mL/min/kg. In data set [7], the Vd came to 0.3 L/kg. Also, the results for the AUC in data set [8] and in [10] were 12.6 µM·h and 3.93 µM·h, respectively. In addition, the Tmax in data set [9] worked out at 0.1 h. Besides, the bioavailability worked out at 31% in data set [11] and 68% in data set [12]. In the data set listed under Mus musculus, this compound registered an ED50 of 1 mg/kg.

For `Cc1cc(COc2ccc(C(=O)N[C@@H]3C[C@]4(CCCO4)C[C@@H]3C(=O)NO)cc2)c2ccccc2n1`, the pIC50 with Blood was 6.84; in data set [13] it was 9.00. The Papp in data set [1] stood at 1.5 ×10⁻⁶ cm/s. Also, the figures for the pKi (at Interstitial collagenase; in data set [2]; in data set [3]) were less than 5.31, 5.72 and 5.90, respectively. Also, the half-life in data set [4] is 6.9 h; in [5], 1.9 h. The same compound had a clearance in [6] of 13.3 mL/min/kg. Also, the Vd in data set [7] turned out to be 1.4 L/kg. For the same compound, the AUC was found to be 10.9 µM·h in [8] and 3.85 µM·h in [10]. Moreover, the Tmax in data set [9] came to 0.25 h. Further, the bioavailability in data set [11] is 35%.

The values above are taken from ChEMBL document CHEMBL1141487, “Alpha,Beta-cyclic-beta-benzamido hydroxamic acids: Novel oxaspiro[4.4]nonane templates for the discovery of potent, selective, orally bioavailable inhibitors of tumor necrosis factor-alpha converting enzyme (TACE)” (Bioorg Med Chem Lett, 2008).
